Assay results from ChEMBL document CHEMBL1122527, “Design, synthesis, and testing of potential antisickling agents. 5. Disubstituted benzoic acids designed for the donor site and proline salicylates designed for the acceptor site” (J Med Chem, 1984).

Key:
[1] = Control value of dHbS(no. of runs=1); format: functional
In short: (§1)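 Deoxy-HbS control tube with buffer in place of the compound: HbS in 0.15 M phosphate was deoxygenated with dithionite (1.06 M stock) in a sealed EPR tube. It was spun with each run's set of six tubes, alongside four drug tubes and a 40 mM phenylalanine standard. The value is the HbS solubility in g/dL, used as the denominator of the solubility ratio.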

[2] = Evaluated for antisickling activity, and ratio was calculated as solubility HbS (g/dL) / solubility HbS control(g/dL) at a concentration of 5 mM; format: functional
In short: (§2)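 Hofrichter-type antigelling assay. Acids were dissolved as sodium salts (sodium bicarbonate) at 0.18 M stock in 0.15 M phosphate, pH 7.4. Aliquots went into HbS (stock around 35 g%) with dithionite as deoxygenant; EPR tubes were sealed and spun. Final drug was 5, 10, 20 and 40 mM. Each six-tube run held a buffer-only deoxy-HbS control and a 40 mM phenylalanine standard. Ratio = soluble HbS with drug / control (g/dL).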

[3] = Evaluated for antisickling activity, and ratio was calculated as solubility HbS (g/dL) / solubility HbS control(g/dL) at a concentration of 20 mM; format: functional; in short: as §2
[4] = Evaluated for antisickling activity, and initial HbS concentration was reported, values from different experiments (no. of runs=1); format: functional
In short: (§3)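 Hofrichter-type antigelling assay: the compound was made up as its sodium salt (0.18 M stock) in 0.15 M phosphate buffer, pH 7.4, with sodium bicarbonate. It was diluted with buffer and added to HbS (about 35 g % in 0.15 M phosphate), then dithionite (1.06 M stock) was added and the EPR tubes were sealed. Final drug levels were 5, 10, 20 and 40 mM. Initial HbS (g/dL) is the level after drug and dithionite addition, the same in all six tubes of a run.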

[5] = Evaluated for antisickling activity, and ratio was calculated as solubility HbS (g/dL) / solubility HbS control(g/dL) at a concentration of 10 mM; format: functional; in short: as §2
[6] = Evaluated for antisickling activity, and ratio was calculated as solubility HbS compound (g/dL) / solubility HbS control(g/dL) at a concentration of 40 mM; format: functional; in short: as §2
[7] = Control value of dHbS(no. of runs=3); format: functional; in short: as §1
[8] = Compound was evaluated for antisickling activity, and initial HbS concentration was reported, values from different experiments (no. of runs=3); format: functional; in short: as §3
[9] = Control value of dHbS(no. of runs=2); format: functional; in short: as §1
[10] = Evaluated for antisickling activity, and initial HbS concentration was reported, values from different experiments (no. of runs=2); format: functional; in short: as §3
[11] = Compound was evaluated for antisickling activity, and initial HbS concentration was reported, values from different experiments (no. of runs=1); format: functional; in short: as §3
[12] = Control value of dHbS (no. of runs=2); format: functional; in short: as §1
[13] = Compound was evaluated for antisickling activity, and initial HbS concentration was reported, values from different experiments (no. of runs=1)
[14] = Control value of dHbS (no. of runs=1); format: functional; in short: as §1
[15] = Compound was evaluated for antisickling activity, and ratio was calculated as solubility HbS compound (g/dL) / solubility HbS control(g/dL) at a concentration of 40 mM (for 173 assays); format: functional
In short: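 Phenylalanine reference standard at 40 mM, included in every six-tube set of the sealed-tube dithionite-deoxygenated HbS sedimentation solubility assay, pH 7.4 phosphate. Ratio = soluble HbS with Phe / soluble HbS in the buffer control (g/dL). Reported as mean and standard deviation over 173 assays.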

`CCC(=O)Nc1cc(OCC(=O)O)cc(C(=O)O)c1` gave a Control value [1] of 16.6 g/dL, a Ratio [2] of 1 and a Ratio [3] of 1.07. For the same compound, the Concentration [4] was 24.3 g/dL, the Ratio [5] was 1.03 and the Ratio [6] was 1.15.
`CCCCCCCC(=O)Nc1cc(OCC(=O)O)cc(C(=O)O)c1` gave a Control value [1] of 16.3 g/dL, a Ratio [2] of 1.04 and a Ratio [3] of 1.23. The Concentration [4] was 24.3 g/dL, the Ratio [5] was 1.1 and the Ratio [6] was 1.43.
In the case of `CC(C)(Oc1ccc(CCNC(=O)c2ccc(Cl)cc2)cc1)C(=O)O`, the Control value [7] is reported as 18.2 g/dL, the Concentration [8] is reported as 24.8 g/dL and the Ratio [2] is reported as 0.954. For the same compound, the Ratio [3] was 0.981, the Ratio [5] was 0.932 and the Ratio [6] was 1.2.
`O=C(O)COc1cc(NC(=O)c2ccc(Br)cc2)cc(C(=O)O)c1` showed a Control value [1] of 17.4 g/dL, a Ratio [2] of 1.02 and a Ratio [3] of 1.24. It also gave a Concentration [4] of 24 g/dL, a Ratio [5] of 1.08 and a Ratio [6] of 1.32.
Compound `O=C(O)c1ccccc1OC(=O)C1CCCN1C(=O)COc1ccccc1` (stereo unspecified) has a Control value [1] of 17.1 g/dL, a Ratio [2] of 0.987 and a Ratio [3] of 1.02. For the same compound, the Concentration [4] was 24 g/dL, the Ratio [5] was 1.02 and the Ratio [6] was 1.08.
For `O=C(O)COc1cc(NC(=O)c2ccc(Cl)c(Cl)c2)cc(C(=O)O)c1`, the Control value [7] was 16.9 g/dL, the Concentration [8] was 24.8 g/dL and the Ratio [2] was 1.09. For the same compound, the Ratio [3] was 1.35, the Ratio [5] was 1.19 and the Ratio [6] was 1.45.
Compound `CC(C)(C)C(=O)N1CCCC1C(=O)O` (stereo unspecified) has a Control value [1] of 16.1 g/dL, a Ratio [2] of 1.03 and a Ratio [3] of 1.05. The Concentration [4] was 22.9 g/dL, the Ratio [5] was 1.05 and the Ratio [6] was 1.07.
In the case of `O=C(O)COc1cc(NC(=O)c2ccccc2)cc(C(=O)O)c1`, the Ratio [2] is reported as 1.06, the Control value [9] is reported as 17.4 g/dL and the Ratio [3] is reported as 1.16. The Ratio [5] was 1.09, the Concentration [10] was 23.8 g/dL and the Ratio [6] was 1.37.
`O=C(O)c1ccccc1OC(=O)C1CCCN1C(=O)Cc1ccccc1` (stereo unspecified) gave a Control value [1] of 17.1 g/dL, a Ratio [2] of 1.03 and a Ratio [3] of 1.05. It also gave a Concentration [4] of 24.6 g/dL, a Ratio [5] of 1.03 and a Ratio [6] of 1.15.
Work on `O=C(O)c1ccccc1OC(=O)C1CCCN1C(=O)CCc1ccccc1` (stereo unspecified) yielded a Ratio [3] of 0.983, a Ratio [5] of 0.988 and a Ratio [6] of 0.951. It also gave a Concentration [11] of 23.4 g/dL.
Work on `CC(C)(C)C(=O)N1CCCC1C(=O)Oc1ccccc1C(=O)O` (stereo unspecified) yielded a Control value [1] of 16.5 g/dL, a Ratio [2] of 0.993 and a Ratio [3] of 1.03. The Concentration [4] was 22.9 g/dL, the Ratio [5] was 1 and the Ratio [6] was 1.08.
With `O=C(O)C1CCCN1C(=O)Cc1ccccc1` (stereo unspecified) the Control value [12] was 17.6 g/dL, the Ratio [2] was 1 and the Ratio [3] was 1.06. The Ratio [5] was 1.01, the Concentration [10] was 24.5 g/dL and the Ratio [6] was 1.13.
With `O=C(O)c1ccccc1OC(=O)C1CCCN1C(=O)CCC(O)c1ccccc1` (stereo unspecified) the Ratio [2] was 0.99, the Control value [9] was 17.6 g/dL and the Ratio [3] was 1. The Ratio [5] was 0.98, the Concentration [10] was 24.5 g/dL and the Ratio [6] was 1.15.
Compound `O=C(O)c1ccccc1OC(=O)C1CCCN1C(=O)c1ccccc1` (stereo unspecified) has a Ratio [2] of 0.999, a Control value [9] of 17.2 g/dL and a Ratio [3] of 1.01. The Ratio [5] was 1, the Concentration [10] was 24.5 g/dL and the Ratio [6] was 1.03.
In the case of `O=C(O)COc1cc(NC(=O)c2ccc(Cl)cc2)cc(C(=O)O)c1`, the Concentration [13] is reported as 24 g/dL, the Ratio [2] is reported as 1.07 and the Control value [14] is reported as 17.1 g/dL. The Ratio [3] was 1.34, the Ratio [5] was 1.16 and the Ratio [6] was 1.38.
In the case of `N[C@@H](Cc1ccccc1)C(=O)O`, the Ratio [2] is reported as 1.04, the Control value [9] is reported as 17.3 g/dL and the Ratio [3] is reported as 1.09. It also gave a Ratio [15] of 1.18, a Ratio [5] of 1.05 and a Concentration [10] of 24.5 g/dL. For the same compound, the Ratio [6] was 1.18.
Compound `CC(C)(C)CC(=O)N1CCCC1C(=O)Oc1ccccc1C(=O)O` (stereo unspecified) has a Ratio [2] of 0.991, a Control value [9] of 17.6 g/dL and a Ratio [3] of 0.995. The Ratio [5] was 1.02, the Concentration [10] was 28.3 g/dL and the Ratio [6] was 1.05.
